Published values of several laboratories.
Each line is one published result; the experiments were not run side by side.
ALK: ALK tyrosine kinase receptor (ALK, Homo sapiens, UniProt Q9UM73)
ALK C1156Y: ALK tyrosine kinase receptor (ALK, Homo sapiens, UniProt Q9UM73, C1156Y)
ALK L1196M: ALK tyrosine kinase receptor (ALK, Homo sapiens, UniProt Q9UM73, L1196M)

Nc1ncc2c(n1)-c1c([nH]c3ccc(C#CC4CC4)cc13)CCCC2  remaining binding (ALK; binding, competition with immobilised ligand; 1 µM): 95%
COc1cnc(Nc2cccc(S(N)(=O)=O)c2)nc1N1CCN(c2ccccc2)CC1  remaining binding (ALK; binding, competition with immobilised ligand; 1 µM): 78%
C=CC(=O)N1CCC(C(=O)NCC(=O)N2CCN(c3nc(-c4cnc(N)nc4C(F)F)nc(N4CCOCC4)n3)CC2)CC1  remaining binding (ALK C1156Y; binding, competition with immobilised ligand; 1 µM): 91%
CC(C)(C)c1ccc(-c2nc(CBr)nn2-c2cccc(O)c2)cc1  remaining binding (ALK; cell-free assay, competition with immobilised ligand; 10 µM): 78%
C[C@@H]1CN(c2cc(-c3nn(C)c4ccc(OC5(C)CC5)cc34)ncn2)C[C@H](C)O1  remaining binding (ALK C1156Y; cell-free assay, competition with immobilised ligand; 1 µM): 82%
COc1ncc2cc3ccccc3nc2c1C#N  remaining binding (ALK; cell-free assay, competition with immobilised ligand; 5 µM): 81%
C[C@@H]1CCN(c2nccc(-c3cnn4ncccc34)n2)C1  remaining binding (ALK C1156Y; binding; 1 µM): 91%
CCN1CCN(Cc2ccc(C(=O)Nc3ccc(C)c(Oc4ccc5c(c4)CC(=O)N5)c3)cc2C(F)(F)F)CC1  remaining binding (ALK; binding, competition with immobilised ligand; 1 µM): 100%
COc1ccc2c(c1)O[C@H](c1ccc(OC)c(OC)c1)C[C@@H]2NC(=O)C1(c2ccc3c(c2)OC(F)(F)O3)CC1  remaining binding (ALK; cell-free assay, competition with immobilised ligand; 1 µM): 100%
Cc1cnn2ncc(-c3ccnc(N(C)C)n3)c2c1  remaining binding (ALK L1196M; binding; 1 µM): 71%
O=S(=O)(NC1CCC(c2cc(F)ccc2F)(S(=O)(=O)c2ccc(Cl)cc2)CC1)C(F)(F)F (centres unmarked)  remaining binding (ALK L1196M; cell-free assay, competition with immobilised ligand; 1 µM): 94%
F[C@@H]1CCN(c2nccc(-c3cnn4ncccc34)n2)C1  remaining binding (ALK C1156Y; binding; 1 µM): 100%
C[C@@H](c1ccc(-n2cnc3c(N)ncnc32)cc1)N1CCc2nn(C)c(Cc3ccccc3)c2C1=O  remaining binding (ALK L1196M; binding, competition with immobilised ligand; 0.1 µM): 60%
C[C@H](c1ccc(F)cc1)N(Cc1cccc(C(=O)O)c1)C(=O)c1cnc2ccccc2c1  remaining binding (ALK; cell-free assay, competition with immobilised ligand; 1 µM): 94%
CNC(=O)[C@@H]1CC[C@@H](n2c(-c3ccc4cnccc4c3)nc3ccc(C(=O)NCc4cccc(C(N)=O)c4)cc32)C1  remaining binding (ALK; binding, competition with immobilised ligand; 1 µM): 100%
O=C(c1ccc(Nc2ncc(Cl)c(-c3ccc(Cl)s3)n2)cc1)N1CCC(N2CCCC2)CC1  remaining binding (ALK C1156Y; binding, competition with immobilised ligand; 1 µM): 38%
O=C(NCc1ncc(C(F)(F)F)cc1Cl)c1ccc2c(c1)C1(CCS(=O)(=O)CC1)[C@H](C1CC1)N2S(=O)(=O)c1ccc(F)cc1  remaining binding (ALK C1156Y; cell-free assay, competition with immobilised ligand; 1 µM): 82%
O=C(NCC1CCOCC1)c1n[nH]cc1NC(=O)c1c(F)cccc1F  remaining binding (ALK L1196M; binding, competition with immobilised ligand; 1 µM): 100%
CO[C@@H](C)c1c(Nc2ccc([C@H](N(C)C(=O)C3CCS(=O)(=O)CC3)C(F)(F)F)cc2)cnc2cc(Cl)nn12  remaining binding (ALK C1156Y; cell-free assay, competition with immobilised ligand; 1 µM): 89%
CN(C)c1nccc(-c2cnn3ncccc23)n1  remaining binding (ALK; binding; 1 µM): 100%
O=C(Nc1c[nH]nc1C(=O)NC1CCNCC1)c1cc(F)cc(F)c1  remaining binding (ALK C1156Y; binding, competition with immobilised ligand; 1 µM): 100%
N#Cc1ccccc1CSc1nnc2c(n1)[nH]c1ccccc12  remaining binding (ALK; binding, competition with immobilised ligand; 10 µM): 72%
O=C(NCCCN1CCOCC1)c1ccc(Nc2nccc(-c3cc4ccccc4s3)n2)cc1  remaining binding (ALK C1156Y; binding, competition with immobilised ligand; 1 µM): 97%
COc1ccnn2ncc(-c3ccnc(N(C)C)n3)c12  remaining binding (ALK L1196M; binding; 1 µM): 91%
CN1CCN(c2ccc(Nc3nccc(-c4ccccc4)n3)cc2C(F)(F)F)CC1  remaining binding (ALK L1196M; binding; 10 µM): 100%
CO[C@H]1CC[C@H](CNc2ccc(S(=O)(=O)NC(=O)c3ccc(N4CCN(CC5=C(c6ccc(Cl)cc6)CC(C)(C)CC5)CC4)cc3Oc3cnc4[nH]ccc4c3)cc2[N+](=O)[O-])CC1  remaining binding (ALK C1156Y; cell-free assay, competition with immobilised ligand; 1 µM): 100%
C[C@@H]1CN(c2ccc3ncc(-c4ccc5[nH]nc(C6CC6)c5c4)n3n2)C[C@H](C)O1  remaining binding (ALK; binding, competition with immobilised ligand; 50 nM): 64%
O=C(NCCCN1CCOCC1)c1ccc(Nc2ncc(Cl)c(-c3ccc(Cl)s3)n2)cc1  remaining binding (ALK; binding, competition with immobilised ligand; 1 µM): 67%
c1cncc(-c2cccc(Nc3nccc(NC4CCCCC4)n3)c2)c1  remaining binding (ALK L1196M; binding, competition with immobilised ligand; 10 µM): 57%
Cc1cnc(Nc2ccc(C(=O)N3CCC(N4CCCC4)CC3)cc2)nc1-c1cc2ccccc2s1  remaining binding (ALK L1196M; binding, competition with immobilised ligand; 1 µM): 82%
CC1CCCN1c1nccc(-c2cnn3ncccc23)n1 (centres unmarked)  remaining binding (ALK L1196M; binding; 1 µM): 85%
COc1cnc(Nc2cccc(S(N)(=O)=O)c2)nc1N1CCN(c2ccccc2)C(=O)C1  remaining binding (ALK C1156Y; binding, competition with immobilised ligand; 1 µM): 96%
O=C(NC[C@@H]1[C@H]2CN(C(=O)OCc3cc(C(F)(F)F)cc(C(F)(F)F)c3)C[C@@H]12)c1ccc2[nH]nnc2c1  remaining binding (ALK; cell-free assay, competition with immobilised ligand; 1 µM): 79%
CN1CCN(c2ccc(Nc3nccc(-c4cccc([N+](=O)[O-])c4)n3)cc2C(F)(F)F)CC1  remaining binding (ALK C1156Y; binding; 10 µM): 42%
O=C(c1ccc(Nc2ncc(Cl)c(-c3cc4ccccc4s3)n2)cc1)N1CCC(N2CCCC2)CC1  remaining binding (ALK C1156Y; binding, competition with immobilised ligand; 1 µM): 59%
c1cnn2ncc(-c3ccnc(N4CCC45COC5)n3)c2c1  remaining binding (ALK C1156Y; binding; 1 µM): 73%
O=C(c1ccc(Nc2nccc(-c3cc4ccccc4s3)n2)cc1)N1CCC(N2CCCC2)CC1  remaining binding (ALK L1196M; binding, competition with immobilised ligand; 1 µM): 80%
CN(C)c1ncc(F)c(-c2cnn3ncccc23)n1  remaining binding (ALK C1156Y; binding; 1 µM): 80%
